Entries after “also recorded” stand apart in the source; their conditions may differ. Like-named read-outs stand apart in the source and are kept apart here.
Experiments:
[1] = biological target: T1, LAP (from porcine kidney microsomes) (Sus scrofa, UniProt P15145); experiment: In vitro LAP cleavage assay; type: in vitro ADME; settings: for Specific Activity of LAP: rate study; for Specific Activity of LAP / % Cleavage by LAP: pH 7.2, 37 °C; for % Cleavage by LAP: area ratio of parent drug and prodrug (HPLC); for Cleavage rate relative to corresponding serinamide analogue: glycinamide versus serinamide prodrug of the same isomer; for Cleavage with a large amount of LAP (in words): 1.5 units of LAP
T1 sequence (P15145 1-963): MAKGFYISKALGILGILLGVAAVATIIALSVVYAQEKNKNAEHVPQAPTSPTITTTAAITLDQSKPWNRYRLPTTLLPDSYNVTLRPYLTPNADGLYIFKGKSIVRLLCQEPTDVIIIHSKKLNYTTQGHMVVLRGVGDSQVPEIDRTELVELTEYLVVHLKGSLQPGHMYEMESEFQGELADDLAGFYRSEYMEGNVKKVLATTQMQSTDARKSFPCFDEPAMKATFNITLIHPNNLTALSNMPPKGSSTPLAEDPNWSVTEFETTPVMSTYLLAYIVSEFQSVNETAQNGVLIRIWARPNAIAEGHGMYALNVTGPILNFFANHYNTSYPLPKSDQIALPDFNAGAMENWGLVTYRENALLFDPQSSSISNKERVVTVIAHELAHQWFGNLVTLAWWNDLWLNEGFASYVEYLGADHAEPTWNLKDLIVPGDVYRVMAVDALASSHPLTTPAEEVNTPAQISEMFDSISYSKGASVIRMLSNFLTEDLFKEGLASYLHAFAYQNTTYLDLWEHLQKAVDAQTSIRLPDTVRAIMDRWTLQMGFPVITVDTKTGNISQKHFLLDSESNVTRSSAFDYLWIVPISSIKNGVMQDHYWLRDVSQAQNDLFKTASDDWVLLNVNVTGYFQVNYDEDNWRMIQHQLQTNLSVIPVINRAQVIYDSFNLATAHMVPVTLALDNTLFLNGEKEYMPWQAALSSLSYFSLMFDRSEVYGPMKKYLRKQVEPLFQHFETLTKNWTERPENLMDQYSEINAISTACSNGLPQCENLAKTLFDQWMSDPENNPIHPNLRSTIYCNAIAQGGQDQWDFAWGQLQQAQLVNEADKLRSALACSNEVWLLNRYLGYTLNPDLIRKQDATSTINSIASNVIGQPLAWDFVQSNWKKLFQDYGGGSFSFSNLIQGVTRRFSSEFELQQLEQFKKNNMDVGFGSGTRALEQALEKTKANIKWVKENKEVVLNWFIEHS

[2] = system: MDA-MB-231-luc human breast tumor; experiment: In vivo dynamic bioluminescence imaging; set-up: species or system SCID mice; settings: for BLI signal compared with baseline (significance): 4 h and 24 h
[3] = system: human cancer cell lines [SK-OV-3 (ovarian), NCI-H460 (lung), and DU-145 (prostate)]; experiment: SRB cytotoxicity, stated across all three cell lines; type: cell-based; settings: for GI50 values described in words: parent drugs, three cell lines
[4] = system: HUVECs; experiment: In vitro HUVEC tubule disruption assay; type: cell-based, human; settings: for Disruption of capillary-like network of tubules (HUVECs): concentration of 0.1 μM; for Disruption of HUVEC tubular network on matrigel: concentration of 1.0 μM
How it was run: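 HUVECs (124,000 cells in M200 growth factors) plated on Matrigel (9.5 mg/mL) that had been pre-set 60 min at 37 °C; cells incubated 16 h at 37 °C to form tubule network. Test compound then added at 0.01, 0.1 or 1.0 μM. Network photographed, 9 fields/well, 40x objective.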

[5] = system: HUVECs; settings: cited from earlier work
[6] = system: NCI-H460 (lung); experiment: SRB cytotoxicity assay, NCI-H460; type: cell-based, human; settings: read-out: GI50 SRB Assay NCI-H460; 48 h treatment; average of n ≥ 3
[7] = system: DU-145 (prostate); experiment: SRB cytotoxicity assay, DU-145; type: cell-based, human; settings: read-out: GI50 SRB Assay DU-145; 48 h treatment; average of n ≥ 3

COc1ccc(/C=C/c2cc(OC)c(OC)c(OC)c2)c(NC(=O)C(N)CO)c1.Cl (stereo in doubt) [Compound 17, (S,E)-2-amino-3-hydroxy-N-(5-methoxy-2-(3,4,5-trimethoxystyryl)phenyl)propanamide hydrochloride]
Cleavage by LAP (in words) [1]: effectively cleaved

COc1ccc(/C=C\c2cc(OC)c(OC)c(OC)c2)cc1NC(=O)[C@@H](N)CO.Cl [AVE8062, reference compound]
Cleavage by LAP (in words) [1]: effectively cleaved

COc1ccc(/C=C\c2cc(OC)c(OC)c(OC)c2)cc1OP(=O)(O)O [CA4P, combretastatin A-4 phosphate, reference compound]
BLI signal compared with baseline (significance) ([2]; CA4P 120 mg/kg ip): significantly less signal
BLI signal versus saline control (significance) ([2]; CA4P 120 mg/kg ip, p<0.05): significantly different from saline

COc1ccc(/C=C\c2cc(OC)c(OC)c(OC)c2)c(N)c1 [Compound 7, (Z)-2-(2′-amino-4′-methoxyphenyl)-1-(3,4,5-trimethoxyphenyl)ethene]
GI50 values described in words [3]: highly potent

COc1ccc(/C=C\c2cc(OC)c(OC)c(OC)c2)c(N)c1N [Compound 8, (Z)-2-(2′,3′-Diamino-4′-methoxyphenyl)-1-(3,4,5-trimethoxyphenyl)ethene]
GI50 values described in words [3]: highly potent
Disruption of capillary-like network of tubules (HUVECs) [4]: significant disruption
Disruption of HUVEC tubular network on matrigel [4]: extensive disruption

COc1ccc(/C=C\c2cc(OC)c(OC)c(OC)c2)c(N)c1N.Cl [Compound 10, (Z)-2-(2′,3′-Diamine hydrochloride-4′-methoxyphenyl)-1-(3,4,5-trimethoxyphenyl)ethene]
Disruption of capillary-like network of tubules (HUVECs) [4]: significant disruption
Disruption of HUVEC tubular network on matrigel [4]: extensive disruption
Reduction in light emission (BLI) relative to baseline ([2]; 80 mg/kg ip, 2 h post treatment, 17 min time-point): approximately 95%
Reduction in bioluminescence compared to saline control ([2]; 80 mg/kg, 2 h post treatment): greater than 95%

COc1ccc(/C=C\c2cc(OC)c(OC)c(OC)c2)c(NC(=O)[C@@H](N)CO)c1.Cl [Compound 15, (S,Z)-2-amino-3-hydroxy-N-(5-methoxy-2-(3,4,5-trimethoxystyryl)phenyl)propanamide hydrochloride]
Cleavage by LAP (in words) [1]: effectively cleaved
Specific Activity of LAP [1]: 1.2 μM/min/enzyme unit
Cytotoxicity against selected human cancer cell lines (in words) [3]: significant cytotoxicity

COc1ccc(/C=C\c2cc(OC)c(OC)c(OC)c2)c(NC(=O)CN)c1.Cl [Compound 16, (Z)-2-amino-N-(5-methoxy-2-(3,4,5-trimethoxystyryl)phenyl)acetamide hydrochloride]
Cleavage by LAP (in words) [1]: quantitative cleavage; also recorded: quantitatively cleaved
% Cleavage by LAP [1]: 100%
Cleavage rate relative to corresponding serinamide analogue [1]: 150 times
Specific Activity of LAP [1]: 180 μM/min/enzyme unit
Cytotoxicity against selected human cancer cell lines (in words) [3]: significant cytotoxicity

COc1ccc(/C=C/c2cc(OC)c(OC)c(OC)c2)c(NC(=O)CN)c1.Cl [Compound 18, (E)-2-amino-N-(5-methoxy-2-(3,4,5-trimethoxystyryl)phenyl)acetamide hydrochloride]
Cleavage by LAP (in words) [1]: quantitative cleavage; also recorded: quantitatively cleaved
% Cleavage by LAP [1]: 100%
Cleavage rate relative to corresponding serinamide analogue [1]: more than 100 times
Cytotoxicity against selected human cancer cell lines (in words) [3]: more cytotoxic than the corresponding serinamide AAPC 17

COc1ccc(/C=C\c2cc(OC)c(OC)c(OC)c2)c(NC(=O)[C@@H](N)CO)c1NC(=O)[C@@H](N)CO [Compound 22, (2S, 2'S)-N, N’-(3-methoxy-6-((Z)-3,4,5-trimethoxystyryl)-1,2-phenylene)bis(2-amino-3-hydroxypropanamide)]
Cleavage by LAP (in words) [1]: resistant to LAP mediated cleavage
Cleavage with a large amount of LAP (in words) [1]: did not result in any observable cleavage

COc1ccc(/C=C\c2cc(OC)c(OC)c(OC)c2)c(NC(=O)[C@@H](N)CO)c1NC(=O)[C@@H](N)CO.Cl.Cl [Compound 23, (2S, 2'S)-N, N’-(3-methoxy-6-((Z)-3,4,5-trimethoxystyryl)-1,2-phenylene)bis(2-amino-3-hydroxypropanamide) dihydrochloride]
Cleavage by LAP (in words) [1]: resistant to LAP mediated cleavage
Cleavage with a large amount of LAP (in words) [1]: did not result in any observable cleavage

COc1ccc(/C=C\c2cc(OC)c(OC)c(OC)c2)c(NC(=O)CN)c1NC(=O)CN.Cl.Cl [Compound 24, (Z)-N,N'-(3-methoxy-6-(3,4,5-trimethoxystyryl)-1,2-phenylene)bis(2-aminoacetamide)]
Cleavage by LAP (in words) [1]: resistant to LAP mediated cleavage
Disappearance of the prodrug on LAP treatment ([1]; LAP 0.12 units, by 25 h): greater than 95%
% Cleavage by LAP [1]: <10-90%

COc1ccc2c(c1N)CCCC=C2c1cc(OC)c(OC)c(OC)c1 [Compound 33, 1-Amino-2-methoxy-5-(3’,4’,5’-trimethoxyphenyl)-benzosuber-5-ene]
GI50 values described in words [3]: highly potent
HUVEC tubule disruption and cell rounding effect ([5]; 0.1 μM): significant tubule disruption and cell rounding effect
HUVEC tubule disruption and cell rounding effect ([5]; 1 μM): greatly enhanced
HUVEC tube disruption and cell rounding capability [5]: robust tubule disruption

COc1ccc2c(c1NC(=O)[C@@H](N)CO)CCC=C2c1cc(OC)c(OC)c(OC)c1.Cl [Compound 38, (S)-2-Amino-3-hydroxy-N-(2-methoxy-5-(3,4,5-trimethoxyphenyl)-7,8-dihydronaphthalen-1-yl)propanamide hydrochloride]
% Cleavage by LAP [1]: < 10%

COc1ccc2c(c1NC(=O)[C@@H](N)CO)CCCC=C2c1cc(OC)c(OC)c(OC)c1.Cl [Compound 39, (S)-2-Amino-3-hydroxy-N-(3-methoxy-9-(3,4,5-trimethoxyphenyl)-6,7-dihydro-5H-benzo[7]annulen-4-yl)propanamide hydrochloride]
% Cleavage by LAP [1]: < 10%
GI50 [6]: 53.8 ± 0.864 µM
GI50 [7]: 69.4 ± 31.3 µM

COc1ccc2c(c1NC(=O)CN)CCC=C2c1cc(OC)c(OC)c(OC)c1.Cl [Compound 44, 2-Amino-N-(2-methoxy-5-(3,4,5-trimethoxyphenyl)-7,8-dihydronaphthalen-1-yl)acetamide hydrochloride]
% Cleavage by LAP [1]: 100%
Specific Activity of LAP [1]: 15.5 μM/min/enzyme unit
BLI signal versus saline control (significance) ([2]; 5 mg/kg ip, 4 h time point): not significantly different from saline control
BLI signal versus saline control (significance) ([2]; 15 mg/kg ip, p<0.05): significantly different from saline
BLI signal compared with baseline (significance) ([2]; 10 or 15 mg/kg ip): significantly less signal

COc1ccc2c(c1NC(=O)CN)CCCC=C2c1cc(OC)c(OC)c(OC)c1.Cl [Compound 45, 2-Amino-N-(3-methoxy-9-(3,4,5-trimethoxyphenyl)-6,7-dihydro-5H-benzo[7]annulen-4-yl)acetamide hydrochloride]
% Cleavage by LAP [1]: 100%
